According to ChEMBL document CHEMBL1134619, “Arylcyclopropanecarboxyl guanidines as novel, potent, and selective inhibitors of the sodium hydrogen exchanger isoform-1” (J Med Chem, 2001):
pIC50: −log10 of the molar value. One block for each molecule: values may come before it.

Experiments:
[1] = biological target: Sodium/hydrogen exchanger 1 (Homo sapiens, UniProt P19634); test: Screened in AP1 cells expressing human NHE-1 for sodium hydrogen exchange activity; assay type: functional, cell-based
Chain of Sodium/hydrogen exchanger 1 (P19634 whole entry, canonical isoform): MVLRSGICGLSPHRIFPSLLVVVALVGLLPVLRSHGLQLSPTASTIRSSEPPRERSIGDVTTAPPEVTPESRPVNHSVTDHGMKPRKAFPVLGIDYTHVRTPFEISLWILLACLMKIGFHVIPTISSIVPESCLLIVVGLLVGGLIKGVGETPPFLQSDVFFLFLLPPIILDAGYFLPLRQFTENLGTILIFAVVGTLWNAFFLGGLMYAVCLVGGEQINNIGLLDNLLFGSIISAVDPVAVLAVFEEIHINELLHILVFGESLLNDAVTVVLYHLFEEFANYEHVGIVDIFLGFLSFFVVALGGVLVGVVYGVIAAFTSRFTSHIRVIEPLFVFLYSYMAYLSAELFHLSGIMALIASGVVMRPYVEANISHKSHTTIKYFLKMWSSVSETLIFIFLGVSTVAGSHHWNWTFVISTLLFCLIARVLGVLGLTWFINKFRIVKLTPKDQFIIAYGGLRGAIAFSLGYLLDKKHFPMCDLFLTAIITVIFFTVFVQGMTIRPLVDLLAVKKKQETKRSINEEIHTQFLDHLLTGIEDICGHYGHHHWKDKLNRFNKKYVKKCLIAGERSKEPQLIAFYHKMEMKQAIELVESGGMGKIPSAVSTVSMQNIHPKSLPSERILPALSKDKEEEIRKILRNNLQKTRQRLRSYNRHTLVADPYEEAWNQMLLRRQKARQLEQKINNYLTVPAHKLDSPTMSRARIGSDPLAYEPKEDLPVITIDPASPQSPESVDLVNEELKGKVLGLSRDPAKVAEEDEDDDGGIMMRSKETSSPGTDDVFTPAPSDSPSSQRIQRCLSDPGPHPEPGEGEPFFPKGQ
Outline: (§1)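 AP1 cell monolayers expressing the given human NHE isoform, loaded with BCECF-AM (5 µM final, 30 min, room temperature) in NaCl-HEPES pH 7.3. Acid load by NH4Cl-HEPES for 9 min, then washes in Na+-free choline buffer. Drug preincubation 7.5 min, then NaCl added (135 mM final). Fluorescence 485/444 nm excitation ratio (538 nm emission) read after 5 min, minus no-NaCl activity. IC50 from 8-point dose-response curve, mean ± SEM of several experiments.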

[2] = Oral bioavailability in rat; assay type: ADME, organism-based; conditions: in vivo
Outline: (§2)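 Rats (n = 3) given a single 10 µmol/kg dose either intra-arterially or orally. Plasma samples analysed by LC/MS/MS. PK parameters are means ± SEM of the three animals.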

[3] = Half life period in rats was determined; assay type: ADME, organism-based; conditions: rat, in vivo; outline: as §2
[4] = Plasma clearance in rats was determined; assay type: ADME, organism-based; conditions: rat; outline: as §2
[5] = Volume distribution at steady state in rats was determined; assay type: ADME, organism-based; conditions: rat, in vivo; read-out: VSS; outline: as §2
[6] = biological target: T1, Sodium/hydrogen exchanger 3 (Homo sapiens, UniProt P48764); test: Compound is screened in AP1 cells expressing human NHE-3 for sodium hydrogen exchange activity; assay type: functional, cell-based; outline: as §1
T1 sequence (P48764 whole entry): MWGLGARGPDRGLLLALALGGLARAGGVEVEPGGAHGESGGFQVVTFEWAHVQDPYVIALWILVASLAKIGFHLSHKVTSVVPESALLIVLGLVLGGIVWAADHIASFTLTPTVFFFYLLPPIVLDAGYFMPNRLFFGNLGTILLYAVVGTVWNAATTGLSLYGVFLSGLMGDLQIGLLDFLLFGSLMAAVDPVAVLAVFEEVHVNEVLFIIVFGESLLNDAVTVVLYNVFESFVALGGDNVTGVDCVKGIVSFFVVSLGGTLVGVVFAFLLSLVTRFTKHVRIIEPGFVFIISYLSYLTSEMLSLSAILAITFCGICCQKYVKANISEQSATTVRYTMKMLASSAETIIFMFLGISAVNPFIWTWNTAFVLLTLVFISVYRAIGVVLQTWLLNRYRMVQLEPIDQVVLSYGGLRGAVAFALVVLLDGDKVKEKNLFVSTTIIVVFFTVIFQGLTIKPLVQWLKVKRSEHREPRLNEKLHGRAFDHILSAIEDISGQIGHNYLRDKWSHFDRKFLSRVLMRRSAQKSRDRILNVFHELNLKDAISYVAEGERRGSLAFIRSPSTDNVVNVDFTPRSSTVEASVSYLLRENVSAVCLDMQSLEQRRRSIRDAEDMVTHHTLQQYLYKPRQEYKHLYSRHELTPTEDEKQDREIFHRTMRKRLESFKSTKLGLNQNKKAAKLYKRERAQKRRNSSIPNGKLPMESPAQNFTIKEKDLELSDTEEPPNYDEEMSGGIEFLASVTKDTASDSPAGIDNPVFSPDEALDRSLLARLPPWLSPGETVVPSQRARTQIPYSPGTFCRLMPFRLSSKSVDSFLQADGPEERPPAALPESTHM

[7] = biological target: T2, Sodium/hydrogen exchanger 5 (Homo sapiens, UniProt Q14940); test: Compound is screened in AP1 cells expressing human NHE-5 for sodium hydrogen exchange activity; assay type: functional, cell-based; outline: as §1
T2 sequence (Q14940 whole entry): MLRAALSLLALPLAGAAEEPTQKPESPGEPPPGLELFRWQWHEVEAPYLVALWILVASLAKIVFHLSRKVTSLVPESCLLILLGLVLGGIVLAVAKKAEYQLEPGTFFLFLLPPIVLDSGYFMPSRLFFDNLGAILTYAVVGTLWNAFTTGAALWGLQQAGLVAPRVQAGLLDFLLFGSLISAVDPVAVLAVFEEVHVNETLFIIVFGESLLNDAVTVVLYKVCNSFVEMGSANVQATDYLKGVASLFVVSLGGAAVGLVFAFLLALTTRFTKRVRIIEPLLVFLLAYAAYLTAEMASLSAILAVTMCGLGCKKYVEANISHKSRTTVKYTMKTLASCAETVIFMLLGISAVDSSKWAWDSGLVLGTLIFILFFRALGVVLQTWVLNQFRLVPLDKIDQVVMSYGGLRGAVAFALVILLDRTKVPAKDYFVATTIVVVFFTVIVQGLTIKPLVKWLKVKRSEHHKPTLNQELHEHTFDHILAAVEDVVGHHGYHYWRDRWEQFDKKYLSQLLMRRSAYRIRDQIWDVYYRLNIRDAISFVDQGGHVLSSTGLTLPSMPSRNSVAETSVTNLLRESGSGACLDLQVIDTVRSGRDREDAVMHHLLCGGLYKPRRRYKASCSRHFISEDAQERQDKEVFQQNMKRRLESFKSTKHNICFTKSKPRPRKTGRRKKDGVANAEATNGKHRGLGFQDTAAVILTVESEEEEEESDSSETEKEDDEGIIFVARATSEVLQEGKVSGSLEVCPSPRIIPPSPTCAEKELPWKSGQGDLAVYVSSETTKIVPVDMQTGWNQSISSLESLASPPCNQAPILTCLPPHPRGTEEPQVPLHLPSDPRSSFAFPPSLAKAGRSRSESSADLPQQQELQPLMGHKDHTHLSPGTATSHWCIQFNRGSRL

[8] = biological target: T3, Sodium/hydrogen exchanger 2 (Homo sapiens, UniProt Q9UBY0); test: Compound is screened in AP1 cells expressing human NHE-2 for sodium hydrogen exchange activity; assay type: functional, cell-based; outline: as §1
T3 sequence (Q9UBY0 whole entry): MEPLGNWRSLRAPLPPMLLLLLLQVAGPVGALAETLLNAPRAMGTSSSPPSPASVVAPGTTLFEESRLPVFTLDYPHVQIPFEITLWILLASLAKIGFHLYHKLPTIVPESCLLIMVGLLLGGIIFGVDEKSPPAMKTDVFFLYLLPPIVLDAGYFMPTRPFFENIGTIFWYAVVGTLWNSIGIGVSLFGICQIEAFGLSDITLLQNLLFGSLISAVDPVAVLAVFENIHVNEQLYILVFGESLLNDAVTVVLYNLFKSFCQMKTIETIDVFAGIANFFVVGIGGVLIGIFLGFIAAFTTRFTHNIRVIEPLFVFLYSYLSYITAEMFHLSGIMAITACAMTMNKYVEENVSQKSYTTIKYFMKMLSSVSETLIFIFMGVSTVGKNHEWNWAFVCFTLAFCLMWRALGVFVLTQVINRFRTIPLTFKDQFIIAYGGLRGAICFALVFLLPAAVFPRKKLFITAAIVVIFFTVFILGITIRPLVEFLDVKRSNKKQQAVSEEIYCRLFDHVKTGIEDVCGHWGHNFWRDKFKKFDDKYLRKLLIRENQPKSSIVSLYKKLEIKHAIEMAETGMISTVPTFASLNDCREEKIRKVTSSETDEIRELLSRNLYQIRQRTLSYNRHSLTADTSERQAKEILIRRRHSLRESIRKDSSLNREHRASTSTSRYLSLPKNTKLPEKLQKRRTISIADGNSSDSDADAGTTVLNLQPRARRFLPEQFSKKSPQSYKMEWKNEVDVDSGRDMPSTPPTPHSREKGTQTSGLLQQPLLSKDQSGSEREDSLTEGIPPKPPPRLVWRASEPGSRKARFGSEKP

pIC50 [1]: 5.46
SMILES: N=C(N)NC(=O)[C@H]1C[C@@H]1c1ccccc1

bioavailability [2]: 47% | half-life [3]: 8 h | clearance [4]: 44 mL/min/kg | pIC50 [1]: 8.30 | Vd [5]: 23 L/kg
SMILES: CC1(C)[C@H](C(=O)N=C(N)N)[C@H]1c1cc(Cl)ccc1Cl

pIC50 [1]: 8.30
SMILES: CCc1cc([C@@H]2[C@@H](C(=O)NC(=N)N)C2(C)C)ccc1F

bioavailability [2]: 49% | half-life [3]: 1.3 h | clearance [4]: 120 mL/min/kg | pIC50 [1]: 6.92 | Vd [5]: 6 L/kg
SMILES: N=C(N)NC(=O)[C@H]1C[C@@H]1c1cccc2c1CCO2

pIC50 [1]: 6.01
SMILES: N=C(N)NC(=O)[C@H]1C[C@@H]1c1ccccc1Cl

pIC50 [1]: < 4.52
SMILES: CC(C)c1ccc([C@H]2C[C@@H]2C(=O)NC(=N)N)cc1

pIC50 [1]: 8.22
SMILES: CC1(C)[C@H](C(=O)NC(=N)N)[C@H]1c1cc(Cl)cc(Cl)c1

pIC50 [1]: 7.77
SMILES: CC(C)c1cc([C@@H]2[C@@H](C(=O)N=C(N)N)C2(C)C)ccc1F

pIC50 [1]: 5.54
SMILES: N=C(N)NC(=O)[C@H]1C[C@@H]1c1ccc(Cl)cc1

pIC50 [1]: 6.42 | pIC50 [6]: < 4.52 | pIC50 [7]: < 4.52 | pIC50 [8]: 4.77
SMILES: Cc1cc(-n2cccc2)c(S(C)(=O)=O)cc1C(=O)NC(=N)N [ENIPORIDE]

pIC50 [1]: 8.52
SMILES: CC1(C)[C@H](C(=O)N=C(N)N)[C@H]1c1ccc(F)c(Br)c1

pIC50 [1]: 6.55
SMILES: N=C(N)NC(=O)[C@H]1C[C@@H]1c1cccc(Cl)c1

bioavailability [2]: 63% | half-life [3]: 3 h | clearance [4]: 74 mL/min/kg | pIC50 [1]: 8.05 | pIC50 [6]: < 4.52 | pIC50 [7]: 5.47 | pIC50 [8]: 5.74 | Vd [5]: 8.6 L/kg
SMILES: CC1(C)[C@H](C(=O)N=C(N)N)[C@H]1c1cccc2c1CCO2

pIC50 [1]: 5.80
SMILES: N=C(N)NC(=O)[C@H]1C[C@@H]1c1ccc(F)cc1

pIC50 [1]: 6.27
SMILES: COc1cccc([C@H]2C[C@@H]2C(=O)NC(=N)N)c1

pIC50 [1]: 7.49
SMILES: Cc1cc([C@@H]2[C@@H](C(=O)N=C(N)N)C2(C)C)ccc1F

pIC50 [1]: 7.85
SMILES: CC1(C)[C@H](C(=O)NC(=N)N)[C@H]1c1cccc(Cl)c1

pIC50 [1]: 5.80
SMILES: N=C(N)NC(=O)[C@H]1C[C@@H]1c1cccc([N+](=O)[O-])c1

pIC50 [1]: 7.92
SMILES: COc1cccc([C@@H]2[C@@H](C(=O)NC(=N)N)C2(C)C)c1

pIC50 [1]: 7.16
SMILES: CC1(C)[C@H](C(=O)N=C(N)N)[C@H]1c1ccccc1

bioavailability [2]: 13% | half-life [3]: 3.4 h | clearance [4]: 143 mL/min/kg | pIC50 [1]: 7.40 | Vd [5]: 21 L/kg
SMILES: N=C(N)NC(=O)[C@H]1C[C@@H]1c1cc(Cl)ccc1Cl

pIC50 [1]: < 4.52
SMILES: N=C(N)NC(=O)[C@H]1C[C@@H]1c1ccc([N+](=O)[O-])cc1

pIC50 [1]: 7.05
SMILES: N=C(N)NC(=O)[C@H]1C[C@@H]1c1ccc(F)c(Br)c1

pIC50 [1]: 5.47 | pIC50 [6]: < 4.52 | pIC50 [7]: < 4.52 | pIC50 [8]: 4.21
SMILES: CC(C)c1ccc(C(=O)NC(=N)N)cc1S(C)(=O)=O [CARIPORIDE]
